KCNK3 inh = human KCNK3 channel inhibition, primary screen. CHO-KCNK3 thallium flux, FluxOR fluorescence; hits give low values. B-score at 10 µM. actives 0.84% (n = 340,000);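 active = B-score under library mean minus 4 SD, starting fluorescence ratio at most library mean plus 5 SD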;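 note: more negative B-score means stronger inhibition of thallium flux through KCNK3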
Kir21 inh = inhibitors of mouse Kir2.1 inward-rectifier potassium channel; P35561; HEK293-Kir2.1, FluxOR thallium flux fluorescence; hits give low values; B-score at 10 µM; actives 0.85% (n = 310,000); AID 1672;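 active = fluorescence ratio B-score at or below minus 3 SD of library scores, with starting-brightness B-score within 2 SD, cut at about -4.2 in these data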;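 note: channel flux triggered by added potassium and thallium sulfate stimulus; B-score of peak minus minimum fluorescence over baseline after thallium stimulus; more negative B-score means stronger Kir2.1 block with less thallium influx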
Target sequence (P35561 whole entry, looked up): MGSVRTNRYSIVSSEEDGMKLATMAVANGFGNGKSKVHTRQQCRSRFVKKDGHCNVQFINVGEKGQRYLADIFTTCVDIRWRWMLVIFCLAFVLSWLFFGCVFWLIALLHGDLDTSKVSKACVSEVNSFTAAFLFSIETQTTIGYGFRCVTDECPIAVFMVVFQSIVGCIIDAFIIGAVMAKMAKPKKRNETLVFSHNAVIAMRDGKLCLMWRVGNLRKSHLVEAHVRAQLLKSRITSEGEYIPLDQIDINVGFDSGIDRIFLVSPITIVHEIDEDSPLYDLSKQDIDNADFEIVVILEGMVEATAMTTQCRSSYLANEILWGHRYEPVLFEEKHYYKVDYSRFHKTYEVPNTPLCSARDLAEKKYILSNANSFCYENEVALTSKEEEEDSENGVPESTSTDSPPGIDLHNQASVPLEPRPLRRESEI
KCNK9 inh = blocks the human KCNK9 two-pore domain potassium channel; actives 1.2% (n = 310,000); HEK293 KCNK9, FluxOR thallium flux fluorescence; hits give low values; B-score at 10 µM;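 active = ratio B-score over 3 SD below the library mean, with starting fluorescence within 5 SD of its mean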;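 note: negative B-score means less thallium flux so channel inhibition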
KCNQ1 block = inhibitors of human KCNQ1 potassium channel; P51787; CHO-K1 KCNQ1, FluxOR thallium flux fluorescence; hits give high values; B-score at 10 µM; actives 1.3% (n = 310,000); AID 2642;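 active = compounds whose thallium flux B-score, printed positive for inhibition, exceeds three library SD while starting fluorescence stays within three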;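 note: channel opened by potassium depolarization with thallium stimulus after 20 min compound exposure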
KCNQ1 act = human KCNQ1 channel potentiation or activation. CHO-K1 KCNQ1, thallium flux FluxOR fluorescence; hits give high values. B-score at 10 µM. actives 0.35% (n = 310,000). AID 2648;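 active = fluorescence ratio B-score, a plate-corrected score, at least three library SD, with initial intensity B-score within 5 SD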
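Assay system: stable KCNQ1 CHO-K1 line; medium: assay buffer, equal DMSO in all wells; timing: 90 min dye loading and 20 min compound exposure, both at room temperature; technique: kinetic FluxOR thallium fluorescence, 10-s 1-Hz baseline, 110-s post-stimulus read; read-out basis: B score of baseline-normalized fluorescence ratio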
hERG rescue = hERG (human) protection from proarrhythmic block. Q12809. CHO-hERG, FluxOR thallium flux, dofetilide IC70 present. activation (rescue from dofetilide block), less the hit threshold, % at 10 µM. actives 0.51% (n = 310,000). AID 1511;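 active = activation above the mean of controls blocked by dofetilide plus 5 SD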;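 note: thallium influx through hERG after potassium depolarization seen as dye fluorescence rise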
Starred values were filed as active, the others as inactive; i = inactive; . = not tested or not shown. Rows were chosen to be rich in hits. Some 3.7% of all compounds tested hit in one or more screens of this group.

SMILES	KCNK3 inh	Kir21 inh	KCNK9 inh	KCNQ1 block	KCNQ1 act	hERG rescue
CN(C)c1ccc(/C=C/C(O)=C2/C(=O)N(C)C3(C)CC2c2ccccc2O3)cc1 (stereo unspecified)	.	-1.8	i	7*	i	-17
COCCOC(=O)c1c(C)oc2ccc(NS(=O)(=O)c3ccccc3)cc12	i	-2.4	i	i	i	-6
O=C(NCCCN1CCOCC1)NC12CC3CC(CC(C3)C1)C2	i	-0.39	i	6*	i	-7
COc1ccc(Cn2c(=O)oc3ccc(C)cc32)cc1OC	i	-4.2*	i	i	i	-22
O=C(Nc1ccc(C(=O)N2CCCCC2)cc1)C1CCCCC1	i	1.6	i	i	i	9.1*
Cc1ccc(C(C[N+](=O)[O-])n2nc(C)cc2C)cc1 (stereo unspecified)	i	-8*	i	i	i	-7
C=CCN1C=CC(=CC=C(C#N)C#N)C=C1	i	-3.1	i	7*	i	-11
CSc1ncc(C(=O)Nc2ccccc2Cl)c(C)n1	i	0.58	i	i	13*	-4
COc1ccc(-c2sc(Nc3ccccc3)n[n+]2-c2ccc(F)cc2)c(OC)c1OC	i	-2.4	i	7*	i	-18
Cc1ccc(/C=N/N2CCN(Cc3ccccc3)CC2)cc1	i	-0.41	i	i	i	-5
COc1ccc(CNCCC(c2ccc(OC(C)C)cc2)C(C)C)cc1OC (stereo unspecified)	i	-3	i	i	i	-15
Cn1ccnc1SCC(=O)Nc1cccc(C(F)(F)F)c1	i	-0.51	i	i	i	-3
Cc1ccc(S(=O)(=O)NC(=O)COc2ccccc2C)c(C)c1	i	0.7	i	i	i	-5
C(=N\Nc1nc(N2CCCC2)nc(N2CCCC2)n1)/c1ccncc1	i	-0.47	i	i	i	-25
CCOc1ccc(NC(=O)C(=O)NCCN2CCN(S(=O)(=O)c3ccccc3)CC2)cc1	i	-1.8	i	i	i	-5
FC(F)(F)c1cccc(NC(=S)NNC(=S)Nc2cccc(C(F)(F)F)c2)c1	.	1.6	i	i	i	-2
OC[C@@H]1[C@@H](c2ccc(Cl)cc2)C(c2ccc(F)cc2)=NN1c1ccccc1	i	.	.	.	.	.
OC(CNCc1ccccc1)c1ccccc1 (stereo unspecified)	i	-0.22	i	i	i	-7
CS/C(=N/S(=O)(=O)c1ccc(C)cc1)c1ccccc1	i	-10*	i	i	i	-7
Cc1c(Cl)cccc1NC(=S)N1CCCN(Cc2ccc(F)cc2)C1	i	-6.2*	i	i	i	-7
Oc1ccc(/C=N/N(c2ccccc2)c2ccccc2)c(O)c1O	i	0.24	i	i	i	-37
Cc1ccc(NC(=O)CSc2ncccn2)cc1S(=O)(=O)N1CCCCC1	i	-1.4	i	i	i	-11
CCOc1cc(/C=C2\C(=O)N(c3cccc(C(F)(F)F)c3)C(=O)c3ccccc32)ccc1O	i	0.41	i	i	i	-5
CC(=O)Nc1nc(S(=O)(=O)c2ccc(C)cc2)c(Cl)s1	i	1.1	i	i	i	-8
CCN(CC)S(=O)(=O)c1cccc(C(=O)/C=C2/N(C)c3ccccc3C2(C)C)c1	i	-0.02	-7.7*	i	i	-15
SMILES	KCNK3 inh	Kir21 inh	KCNK9 inh	KCNQ1 block	KCNQ1 act	hERG rescue
Cc1cccc(NC(=S)NC(=O)c2ccc(Br)o2)c1C	i	0.37	i	i	i	46*
CCOC(=O)C1CCN(C(=O)CCCn2nc(C)c3c(C)n(-c4ccc(C)cc4)nc3c2=O)CC1	i	-2.1	i	i	i	-5
O=[N+]([O-])c1ccc2nc(C3CCCCC3)[nH]c2c1	i	1.2	i	i	i	-15
O=C(c1cnc(Cl)c(Cl)c1)N1CCN(S(=O)(=O)c2ccc3ccccc3c2)CC1	i	.	.	.	.	.
CCOc1ccccc1NC(=O)CN1CCC(NC(=O)Nc2ccccc2)CC1	i	-0.28	i	i	i	-10
COc1cccc(C(=O)Nc2ccc3[nH]ncc3c2)c1	i	0.02	i	i	i	-3
O=c1[nH]cc(N=Cc2cc(Cl)cc(Cl)c2O)c(=O)[nH]1	i	-0.13	i	i	18*	2
Cc1cc2c(cc1S(=O)(=O)NCCc1ccccc1)NC(=O)CO2	i	-3	i	i	i	-7
O=C(Nc1ccc(Cl)cc1)N(C1=NCCC1)c1ccc(OC(F)F)cc1	i	0.24	i	6*	i	-16
COc1ccccc1-c1c(C)oc2cc(OC(=O)c3ccco3)ccc2c1=O	i	-9.2*	i	i	i	-7
Cc1cc2oc(=O)cc(CN3CCCCC3C)c2cc1C(C)C (stereo unspecified)	i	-0.02	i	i	i	-12
CC1CCN(C(=S)NC(=O)c2ccc(C(C)(C)C)cc2)CC1	i	1.1	i	i	29*	14*
Cc1ccc(-c2[nH]ncc2CN2CCN(C(=O)c3cccs3)CC2)cc1C	i	-0.31	i	i	i	-12
CC(C)(C)c1ccc(C(=O)Nc2ccc(Oc3cccnc3)nc2)cc1	i	-1.1	i	i	i	-6
O=C(NC1CCCCC1)C1CCN(C(=O)c2ccc(Cl)cc2)CC1	i	0.69	i	i	i	-6
COc1ccc(CCN(C)C(=O)COc2ccc(C(=O)c3ccccc3)cc2)cc1OC	i	3.2	i	i	i	-10
CC(=O)N(CCC(Cc1ccccc1)c1ccco1)Cc1ccco1 (stereo unspecified)	i	-12*	i	i	i	-15
NC(=O)NC(CC(=O)NCCc1ccc(S(N)(=O)=O)cc1)c1ccccc1Cl (stereo unspecified)	i	0.77	i	i	i	-9
COc1ccc(NC(=O)CSc2n[nH]c(-c3ccccc3)n2)cc1S(N)(=O)=O	i	.	.	.	.	.
CCC(C)Sc1cccc(-c2nc3ccc(C)cn3c2NCc2ccccc2)c1 (stereo unspecified)	i	0	i	7*	i	-29
CS(=O)(=O)c1ccc(C(=O)OCc2nnc(-c3ccccc3)o2)cc1[N+](=O)[O-]	i	0	i	i	21*	-17

Bioassay records deposited in PubChem BioAssay by Johns Hopkins Ion Channel Center.
